Data reported in ChEMBL document CHEMBL4673224, “Synthesis of 7-benzylguanosine cap-analogue conjugates for eIF4E targeted degradation” (Eur J Med Chem, 2019).
Activity calls are given as the source filed them. The rule behind the calls is not given here.

Key:
[1] = molecular target: Eukaryotic translation initiation factor 4E (Homo sapiens) (UniProt P06730); assay: Inhibition of eIF4E binding to m7GDP in immobilized resin with HEK293 lysate at 500 uM by western blot analysis based competitive binding assay; format: subcellular; conditions: time 12.0 hrs
Summary of the method: (§1)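 350 μg protein bound to m7GDP agarose for 2 h at 4 °C, washed, then exposed to compound in Buffer A overnight. Bound protein eluted in LDS buffer and probed with anti-eIF4E antibody. m7GDP is the positive control and DMSO the negative control.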

[2] = molecular target: T1, Protein cereblon/Eukaryotic translation initiation factor 4E (Homo sapiens) (UniProt P06730+Q96SW2); assay: Protac activity at E3-ligase/eIF4E in human K562 cells assessed as intracellular eIF4E degradation by Western blot analysis; format: cell-based
[3] = molecular target: T1, Protein cereblon/Eukaryotic translation initiation factor 4E (Homo sapiens); assay: Protac activity at E3-liagse/eIF4E in human MDA-MB-231 cells assessed as reduction in eIF4E protein level at 25 to 200 uM after 24 to 72 hrs; format: cell-based; conditions: dose 25-200 µM, time 24-72 hrs
Summary of the method: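 MDA-MB-231 cells are grown in RPMI-1640 with 10% FBS and 1 mM glutamine at 37 °C under 5% CO2. Cells are exposed to compound at 25–200 μM for 24–72 h, and eIF4E protein level is then assessed.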

[4] = molecular target: Eukaryotic translation initiation factor 4E (Homo sapiens) (UniProt P06730); assay: Inhibition of eIF4E binding to m7GMP in immobilized resin with HEK293 lysate at 500 uM by western blot analysis based competitive binding assay; format: subcellular
Summary of the method: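 Cap pull-down is carried out on m7GMP agarose. HEK293 lysate is freeze-thawed thrice and cleared at 20,000 × g, and 350 μg protein is loaded for 2 h at 4 °C. After washes, the resin is incubated overnight with 500 μM compound in Buffer A (50 mM HEPES-KOH pH 7.5, 150 mM KCl). eIF4E remaining on the resin is read by anti-eIF4E western blot. m7GMP is the positive control and DMSO the negative control.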

[5] = molecular target: Eukaryotic translation initiation factor 4E (Homo sapiens) (UniProt P06730); assay: Inhibition of eIF4E binding to m7GDP in immobilized resin with HEK293 lysate by western blot analysis based competitive binding assay; format: subcellular; conditions: dose 50-500 µM; summary of the method: as §1

Eukaryotic translation initiation factor 4E (Homo sapiens), sequence (P06730 whole entry): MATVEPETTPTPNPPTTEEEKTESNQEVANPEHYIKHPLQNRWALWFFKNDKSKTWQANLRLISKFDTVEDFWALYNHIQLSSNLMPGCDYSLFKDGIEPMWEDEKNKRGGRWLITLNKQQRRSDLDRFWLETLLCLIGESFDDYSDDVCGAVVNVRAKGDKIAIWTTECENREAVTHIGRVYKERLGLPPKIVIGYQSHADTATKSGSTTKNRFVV
T1 sequence (P06730 whole entry, looked up): as the sequence (P06730 whole entry) above
T1 sequence (Q96SW2 whole entry, looked up): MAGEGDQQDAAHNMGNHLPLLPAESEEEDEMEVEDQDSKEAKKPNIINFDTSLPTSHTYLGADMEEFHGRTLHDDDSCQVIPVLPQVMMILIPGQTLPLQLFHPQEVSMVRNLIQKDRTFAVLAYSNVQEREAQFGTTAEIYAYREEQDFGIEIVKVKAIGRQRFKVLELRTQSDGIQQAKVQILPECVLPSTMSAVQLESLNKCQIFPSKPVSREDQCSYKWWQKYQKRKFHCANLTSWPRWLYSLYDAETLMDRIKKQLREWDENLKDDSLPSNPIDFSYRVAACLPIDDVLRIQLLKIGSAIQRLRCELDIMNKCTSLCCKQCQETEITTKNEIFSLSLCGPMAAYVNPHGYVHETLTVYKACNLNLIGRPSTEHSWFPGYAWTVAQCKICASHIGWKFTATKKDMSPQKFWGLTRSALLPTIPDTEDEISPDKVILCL

SMILES: Nc1nc2c(ncn2[C@@H]2O[C@H](COP(=O)(O)OP(=O)(O)NCCOCCOCCOCCC(=O)Nc3cccc4c3CN(C3CCC(=O)NC3=O)C4=O)[C@@H](O)[C@H]2O)c(=O)[nH]1 (stereo partly drawn)
- inhibition [1]: inactive
- Activity [2]: inactive

SMILES: Cc1ncsc1-c1ccc(CNC(=O)C2C[C@H](O)CN2C(=O)[C@@H](NC(=O)CCCCCNP(=O)(O)OP(=O)(O)OC[C@H]2O[C@@H](n3c[n+](Cc4ccccc4)c4c(=O)[nH]c(N)nc43)[C@H](O)[C@@H]2O)C(C)(C)C)cc1 (stereo partly drawn)
- inhibition [1]: Active
- Activity [3]: inactive
- Activity [2]: inactive

SMILES: Nc1nc2c(c(=O)[nH]1)[n+](Cc1ccc(F)cc1)cn2[C@@H]1O[C@H](COP(=O)(O)OP(=O)(O)NCCOCCOCCOCCC(=O)Nc2cccc3c2CN(C2CCC(=O)NC2=O)C3=O)[C@@H](O)[C@H]1O (stereo partly drawn)
- inhibition [1]: Active
- Activity [3]: inactive
- Activity [2]: inactive

SMILES: Cc1ncsc1-c1ccc(CNC(=O)C2C[C@H](O)CN2C(=O)[C@@H](NC(=O)CCCCCNP(=O)(O)OP(=O)(O)OC[C@H]2O[C@@H](n3c[n+](Cc4ccc(F)cc4)c4c(=O)[nH]c(N)nc43)[C@H](O)[C@@H]2O)C(C)(C)C)cc1 (stereo partly drawn)
- inhibition [1]: Active
- Activity [3]: inactive
- Activity [2]: inactive

SMILES: Nc1nc2c(ncn2[C@@H]2O[C@H](COP(=O)(O)OP(=O)(O)NCCOCCOCCOCCOCCOCCOCCOCCC(=O)Nc3cccc4c3CN(C3CCC(=O)NC3=O)C4=O)[C@@H](O)[C@H]2O)c(=O)[nH]1 (stereo partly drawn)
- inhibition [1]: inactive

SMILES: Cc1ncsc1-c1ccc(CNC(=O)C2C[C@H](O)CN2C(=O)[C@@H](NC(=O)CCCCCNP(=O)(O)OP(=O)(O)OC[C@H]2O[C@@H](n3cnc4c(=O)[nH]c(N)nc43)[C@H](O)[C@@H]2O)C(C)(C)C)cc1 (stereo partly drawn)
- inhibition [1]: inactive
- Activity [2]: inactive

SMILES: Nc1nc2c(c(=O)[nH]1)[n+](Cc1ccccc1)cn2[C@@H]1O[C@H](COP(=O)(O)OP(=O)(O)NCCOCCOCCOCCOCCOCCOCCOCCC(=O)Nc2cccc3c2CN(C2CCC(=O)NC2=O)C3=O)[C@@H](O)[C@H]1O (stereo partly drawn)
- inhibition [1]: Active
- Activity [3]: inactive

SMILES: Nc1nc2c(c(=O)[nH]1)[n+](Cc1ccc(F)cc1)cn2[C@@H]1O[C@H](COP(=O)(O)NCCCCCC(=O)Nc2cccc3c2CN(C2CCC(=O)NC2=O)C3=O)[C@@H](O)[C@H]1O (stereo partly drawn)
- inhibition [4]: inactive

SMILES: Nc1nc2c(c(=O)[nH]1)[n+](Cc1ccccc1)cn2[C@@H]1O[C@H](COP(=O)(O)OP(=O)(O)NCCOCCOCCOCCC(=O)Nc2cccc3c2CN(C2CCC(=O)NC2=O)C3=O)[C@@H](O)[C@H]1O (stereo partly drawn)
- inhibition [1]: Active
- Activity [3]: inactive
- Activity [2]: inactive

SMILES: Nc1nc2c(c(=O)[nH]1)[n+](Cc1ccccc1)cn2[C@@H]1O[C@H](COP(=O)(O)NCCCCCC(=O)Nc2cccc3c2CN(C2CCC(=O)NC2=O)C3=O)[C@@H](O)[C@H]1O (stereo partly drawn)
- inhibition [4]: inactive

SMILES: Nc1nc2c(c(=O)[nH]1)[n+](Cc1ccc(F)cc1)cn2[C@@H]1O[C@H](COP(=O)(O)OP(=O)(O)NCCOCCOCCOCCOCCOCCOCCOCCC(=O)Nc2cccc3c2CN(C2CCC(=O)NC2=O)C3=O)[C@@H](O)[C@H]1O (stereo partly drawn)
- inhibition [1]: Active
- Activity [3]: inactive

SMILES: Nc1nc2c(ncn2[C@@H]2O[C@H](COP(=O)(O)OP(=O)(O)NCCCCCC(=O)Nc3cccc4c3CN(C3CCC(=O)NC3=O)C4=O)[C@@H](O)[C@H]2O)c(=O)[nH]1 (stereo partly drawn)
- inhibition [1]: inactive

SMILES: Nc1nc2c(ncn2[C@@H]2O[C@H](COS(=O)(=O)NC(=O)CCC(=O)NCCCCCC(=O)Nc3cccc4c3CN(C3CCC(=O)NC3=O)C4=O)[C@@H](O)[C@H]2O)c(=O)[nH]1 (stereo partly drawn)
- inhibition [4]: inactive

SMILES: Nc1nc2c(c(=O)[nH]1)[n+](Cc1ccc(F)cc1)cn2[C@@H]1O[C@H](COP(=O)(O)OP(=O)(O)NCCCCCC(=O)Nc2cccc3c2CN(C2CCC(=O)NC2=O)C3=O)[C@@H](O)[C@H]1O (stereo partly drawn)
- inhibition [1]: Active
- Activity [3]: inactive

SMILES: Nc1nc2c(c(=O)[nH]1)[n+](Cc1ccccc1)cn2[C@@H]1O[C@H](COP(=O)(O)OP(=O)(O)NCCCCCC(=O)Nc2cccc3c2CN(C2CCC(=O)NC2=O)C3=O)[C@@H](O)[C@H]1O (stereo partly drawn)
- inhibition [1]: Active
- Activity [3]: inactive
- inhibition [5]: Dose-dependent effect

SMILES: Nc1nc2c(ncn2[C@@H]2O[C@H](COP(=O)(O)NCCCCCC(=O)Nc3cccc4c3CN(C3CCC(=O)NC3=O)C4=O)[C@@H](O)[C@H]2O)c(=O)[nH]1 (stereo partly drawn)
- inhibition [4]: inactive

SMILES: Nc1nc2c(c(=O)[nH]1)[n+](Cc1ccc(F)cc1)cn2[C@@H]1O[C@H](COS(=O)(=O)NC(=O)CCC(=O)NCCCCCC(=O)Nc2cccc3c2CN(C2CCC(=O)NC2=O)C3=O)[C@@H](O)[C@H]1O (stereo partly drawn)
- inhibition [4]: inactive

SMILES: Nc1nc2c(c(=O)[nH]1)[n+](Cc1ccccc1)cn2[C@@H]1O[C@H](COS(=O)(=O)NC(=O)CCC(=O)NCCCCCC(=O)Nc2cccc3c2CN(C2CCC(=O)NC2=O)C3=O)[C@@H](O)[C@H]1O (stereo partly drawn)
- inhibition [4]: inactive
